Beta cell apopt = blocks beta cell apoptosis. protection from apoptosis, % (no concentration beside the values). AID 435005. INS-1E cytokine-induced death, ATP luminescence, 48 h; percent of positive-control rescue, neutral wells zero. hit rate 0.8% among 300,000;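 active = Every replicate reaches about 75%, or at least half do and their mean reaches it too, limit read from the data; inconclusive = At least half of replicates reach the limit but their mean does not; inactive = Under half of replicates reach the limit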;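 also: higher means more ATP so stronger rescue from cytokine killing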
T cruzi inh = blocks replication of Trypanosoma cruzi. T. cruzi beta-gal in NIH3T3, luminescence, 90 h. inhibition, % (concentration not given with the values). hit rate 1.4% among 300,000. AID 1885;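 active = mean inhibition across valid replicates above about 55%, limit read from the data; inconclusive = mean below that limit but half or more replicates reach it; inactive = mean below it, under half of replicates reach it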;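 also: signal also drops with host cell toxicity which is not excluded here; higher percent means less beta-gal luminescence so fewer parasites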
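Incubation – ≥90 h infection period, 3 h prior cell attachment · System – NIH/3T3 fibroblasts plus reporter T. cruzi · Doses – compound pinned at 50 nL/well, DMSO · Read-out basis – percent inhibition of parasite-derived β-gal signal · Signal – luminescent β-galactosidase signal after 60 min lysis · Also added – 5000 T. cruzi trypomastigotes/well · Medium – Low-serum DMEM with 2% FBS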
HIF activator = HIF pathway transcriptional activation | U2OS HRE-luciferase reporter, luminescence; normalized: DMSO 0%, desferrioxamine 100% | activation, % at 7.5 µM (by protocol) | hit rate 0.32% among 300,000 | AID 1910;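 active = mean activation of at least 10% of the iron chelator positive control signal, with at least half of replicates also reaching 10%; inconclusive = mean and replicate majority disagree about reaching 10%; inactive = mean and most replicates under 10%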
PfHsp90 set2 = reduces growth (ATP signal) of yeast expressing P. falciparum Hsp90. S. cerevisiae expressing PfHsp90, BacTiter-Glo ATP, 48 h; yeast lacking PDR1 and PDR3 efflux regulators. inhibition, % at 9.4 µM. hit rate 0.32% among 310,000. AID 504621;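 active = every replicate shows inhibition above about 80%, whatever the replicate mean, limit read from the data; inconclusive = mean inhibition reaches the set limit but some replicate falls short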
SKKanGAS inh = inhibitors of SKKanGAS S. pyogenes growth in kanamycin (SK-promoter or general growth effect); BacTiter-Glo, 6 h; inhibition, % at 7.5 µM; hit rate 1.3% among 300,000; AID 1662;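 active = mean replicate score, as percent of positive control median, at least 50; inconclusive = mean below 50 but one replicate at or above 50; inactive = mean and every replicate below 50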;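 also: strain carries kanamycin resistance gene driven by streptokinase promoter and grows in 40 µg/ml kanamycin; loss of luminescence reflects streptokinase promoter inhibition or plain growth inhibition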
CSC inhib = cancer stem cell inhibition. cancer stem cell-like cells viability, luminescence. inhibition, % at 7.5 µM. hit rate 1.1% among 300,000. AID 2717; in the data active = inhibition above about 75%; inconclusive = no clear call, values can overlap the other calls; tested in HMLE shEcad cells
Large screens that a line does not name were inactive. Shown are actives, neighbours in structure and some others; about 3.6% of the full set was active somewhere.

CN1CCC(N(C)C(=O)c2cc(-c3ccc(F)cc3)nc3ccccc23)CC1	none (no result: T cruzi inh, HIF activator, SKKanGAS inh)
COc1cccc(/C=N/NC(=O)c2cc(-c3ccccn3)nc3ccccc23)c1O	Beta cell apopt 92.9 (no result: T cruzi inh, HIF activator, SKKanGAS inh)
COc1ccc(-c2nc(-c3cccs3)c(-c3cccs3)[nH]2)cc1O	SKKanGAS inh 60.8 (no result: PfHsp90 set2)
CC(Oc1ccc(Cl)cc1Cl)c1nc(-c2ccc(NC(=O)c3ccncc3)cc2)no1 (centres undefined)	T cruzi inh 55, CSC inhib 83 (no result: Beta cell apopt)
O=C(CCSc1ccc(Cl)c(Cl)c1)NC12CC3CC(CC(C3)C1)C2	SKKanGAS inh 65
O=C(/C=C/c1cccc(Br)c1)NC1CCN(Cc2ccccc2)CC1	none
c1ccc2nc(-c3nc4ccccc4[nH]3)ccc2c1	CSC inhib 76.1
O=C(COc1cccnc1[N+](=O)[O-])NCc1ccccc1	none
Fc1cccc2sc(Nc3nnc(-c4ccccc4)o3)nc12	SKKanGAS inh 87.4
CCC(=O)NC(c1cc(Cl)c2cccnc2c1O)C1CC1 (centres undefined)	Beta cell apopt 103.5 (no result: T cruzi inh, HIF activator, SKKanGAS inh)
Cc1nn(-c2ccccc2)c(N2CCCC2)c1/C=N/NC(=O)c1ccccc1O	none
CCC(C)Sc1cc(C(F)(F)F)c(C(=O)Nc2ccc(Cl)cc2)cn1 (centres undefined)	SKKanGAS inh 70
OC(COc1ccc(OCc2ccccc2)cc1)CN1CCOCC1 (centres undefined)	none
COc1ccc(C(=O)Nc2ccc(SC(F)F)cc2)cc1	none (no result: CSC inhib)
CC(C)(C)c1ccc(CN2N=C(/C=C/c3ccccc3)CCC2=O)cc1	none (no result: Beta cell apopt)
Cc1ncc(CN2CCN(Cc3ccccc3)C(CCO)C2)s1 (centres undefined)	none
CCc1ccc2[nH]c3nc(N/N=C/c4cccc(O)c4)nnc3c2c1	CSC inhib 98
O=C(COc1ncnc2cc([N+](=O)[O-])ccc12)NCCc1ccc(Cl)cc1	T cruzi inh 56
OC(COc1ccc(OCc2ccccc2)cc1)CN1CCCCC1 (centres undefined)	T cruzi inh 56.5
CNc1ccc(C(=O)OCC(=O)NCc2ccc3c(c2)OCO3)cc1[N+](=O)[O-]	none (no result: T cruzi inh, HIF activator, PfHsp90 set2, SKKanGAS inh)
O=C(N/N=C/c1ccc(F)cc1)c1cc(-c2ccccn2)nc2ccccc12	none (no result: Beta cell apopt, T cruzi inh, HIF activator, SKKanGAS inh, CSC inhib)
Oc1ccccc1/C=N/Nc1nc2ccccc2o1	Beta cell apopt 98, T cruzi inh 56, HIF activator 26, SKKanGAS inh 106, CSC inhib inconclusive
Cc1ccccc1N1CCN(C(=O)c2ccc(Oc3ccc(C(F)(F)F)cn3)cc2)CC1	T cruzi inh 58, CSC inhib 87
Cc1nn(CC(=O)Nc2ccc3c(c2)OCCO3)c(C)c1[N+](=O)[O-]	none (no result: T cruzi inh, HIF activator, SKKanGAS inh)
CCS(=O)(=O)c1ncc(Cl)c(C(=O)Nc2ccccc2OC)n1	Beta cell apopt 84.2
CCOC(=O)C1=C(CS(=O)(=O)c2ccc(C)cc2)NC(=O)NC1c1cc(OC)c(O)c(OC)c1 (centres undefined)	none
C[C@]12c3[nH]c4ccc(Cl)cc4c3CCN1C(=O)[C@@H](CC(=O)NCCN1CCOCC1)C[C@@H]2C(=O)N1CCCCC1	none (no result: Beta cell apopt, T cruzi inh, HIF activator, SKKanGAS inh, CSC inhib)
CCOc1cc(CNc2ccc(N(C)C)cc2)cc(Br)c1OCC(=O)NC(C)(C)C	none
Cn1c(CNC(=O)CNC(=O)c2ccc(F)cc2)cc(=O)n(C)c1=O	SKKanGAS inh 56.4
Cc1ccc(NS(=O)(=O)c2ccc(N3CCN(c4ccc(O)cc4)CC3)c([N+](=O)[O-])c2)c(C)c1	PfHsp90 set2 96, CSC inhib 83
CCOC(=O)Nc1ccc2c(c1)Nc1ccccc1S2	T cruzi inh 62.5
Cc1ccc(C(=O)OCC(=O)c2c[nH]c3ccccc23)cc1NC(=O)c1ccco1	none
Cn1c(CSCc2ccccc2)n[nH]c1=S	none (no result: PfHsp90 set2)
CC(=O)c1cccc(NC(=O)c2ccc([N+](=O)[O-])o2)c1	none
CCN1c2ccccc2N(C)C1(C)c1ccccc1 (centres undefined)	Beta cell apopt 106.3 (no result: T cruzi inh, HIF activator, SKKanGAS inh)
c1ccc(-c2nc(N3CCN(c4ccccc4)CC3)nc(-n3ccnc3)n2)cc1	T cruzi inh 60.2, SKKanGAS inh 60.5 (no result: Beta cell apopt, PfHsp90 set2)
CCOc1ccc(CCNC(=O)COC(=O)Cn2nc(C)c([N+](=O)[O-])c2C)cc1OCC	HIF activator 13 (no result: PfHsp90 set2)

Screening data (PubChem)
